ChEMBL document CHEMBL3734704, “Synthesis and Biological Evaluation of Novel Bouchardatine Derivatives as Potential Adipogenesis/Lipogenesis Inhibitors for Antiobesity Treatment” (J Med Chem, 2015)
Calls of active or inactive are those of the source. The rule behind the calls is not given here.

Legend:
[1] = Downregulation of FAS level in mouse 3T3L1 cells after 6 days by western blot analysis; type: functional, cell-based; settings: 3T3-L1
Procedure, shortened: (§1)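 3T3-L1 preadipocytes incubated in adipogenic cocktail with or without compound (0.3, 1.0, 3.0 µM) for the stated periods. Protein levels measured by Western blot (RIPA lysis, PVDF, BSA block, primary 16 h at 4 °C, HRP secondary), normalized to GAPDH/Tubulin and expressed relative to controls; n = 3.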

[2] = Cell cycle arrest in mouse 3T3L1 cells assessed as number of cells at G2/M phase at 3 uM after 24 hrs by flow cytometry (reference value: 37.2%); type: functional, cell-based; settings: 3T3-L1
HepG2 [3] = experiment: Decrease in triglyceride level in human HepG2 cells at 10 uM after 24 hrs by GPO-POD assay in presence of 0.5 mM oleic acid sodium; type: functional
Procedure, shortened: (§2)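 HepG-2 cells seeded, then after 24 h exposed to 0.5 mM oleic acid sodium plus compound (1 µM; dose series up to 10 µM) for 24 h, DMSO vehicle. Cells lysed in 0.2% Triton X-100 for 1 h, sonicated, centrifuged. Triglyceride measured by GPO-POD kit and cholesterol by kit, both normalized to BCA protein; n = 3.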

[4] = Downregulation of PPAR-gamma mRNA level in mouse 3T3L1 cells at 0.3 to 3 uM after 24 hrs by RT-PCR analysis; type: functional, cell-based; settings: 3T3-L1
Procedure, shortened: (§3)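 3T3-L1 preadipocytes in adipogenic cocktail with compound (0.3-3.0 µM; 3 µM for the 2 h and 24 h time course). Total RNA extracted, cDNA made from 1 µg RNA with oligo primer, then PCR: 95 °C 10 min, 35 cycles of 95 °C 30 s, annealing 45 s, 72 °C 1 min, final 72 °C 10 min. Normalized to actin; n = 3.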

[5] = Downregulation of CaMKKalpha expression in mouse 3T3L1 cells by western blot analysis; type: functional, cell-based; settings: 3T3-L1
[6] = Downregulation of C/EBP beta mRNA level in mouse 3T3L1 cells at 3 uM after 2 and 24 hrs by RT-PCR analysis; type: functional, cell-based; settings: 3T3-L1; procedure, shortened: as §3
[7] = Downregulation of SREBP-1c mRNA level in mouse 3T3L1 cells at 3 uM after 24 hrs by RT-PCR analysis; type: functional, cell-based; settings: 3T3-L1; procedure, shortened: as §3
[8] = Cell cycle arrest in mouse 3T3L1 cells assessed as number of cells at G0/G1 phase at 3 uM after 24 hrs by flow cytometry (reference value: 37.6%); type: functional, cell-based; settings: 3T3-L1
[9] = Cell cycle arrest in mouse 3T3L1 cells assessed as number of cells at S phase at 3 uM after 24 hrs by flow cytometry (reference value: 18.1%); type: functional, cell-based; settings: 3T3-L1
HeLa = experiment: Drug uptake in human HeLa cells measured from 5 mins to 1 hr by fluorescence analysis; type: ADME, cell-based
[10] = Cell cycle arrest in mouse 3T3L1 cells assessed as number of cells at G2/M phase at 0.3 uM after 24 hrs by flow cytometry (reference value: 37.2%); type: functional, cell-based; settings: 3T3-L1
[11] = Downregulation of ACC level in mouse 3T3L1 cells after 6 days by western blot analysis; type: functional, cell-based; settings: 3T3-L1; procedure, shortened: as §1
[12] = Downregulation of C/EBP alpha mRNA level in mouse 3T3L1 cells at 3 uM after 24 hrs by RT-PCR analysis; type: functional, cell-based; settings: 3T3-L1; procedure, shortened: as §3
3T3-L1 [13] = experiment: Induction of apoptosis in mouse 3T3L1 cells assessed as late apoptotic cells at 1 uM after 24 hrs by annexin-V-FITC and PI staining based flow cytometry (reference value: 0.03%); type: functional
[14] = Upregulation of LKB1 expression in mouse 3T3L1 cells at 3 uM after 10 mins by western blot analysis; type: functional, cell-based; settings: 3T3-L1
Procedure, shortened: (§4)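 During 3T3-L1 differentiation with adipogenic cocktail, cells were treated with 3 µM compound for 10 min, 2 h or 24 h. Lysates in RIPA with protease/phosphatase inhibitors were run on SDS-PAGE and Western blotted. Proteins were normalized to GAPDH and expressed relative to the 10 min DMSO group, which was set at 100%; n = 3 independent experiments.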

HepG2 [15] = experiment: Decrease in triglyceride level in human HepG2 cells after 24 hrs by GPO-POD assay in presence of 0.5 mM oleic acid sodium; type: functional, cell-based; procedure, shortened: as §2
[16] = Upregulation of LKB1 expression in mouse 3T3L1 cells at 3 uM after 2 and 24 hrs by western blot analysis; type: functional, cell-based; settings: 3T3-L1; procedure, shortened: as §4
[17] = Decrease in triglyceride level in mouse 3T3L1 cells during all developmental stages at 0.5 uM for 9 days; type: functional, cell-based; settings: 3T3-L1
Procedure, shortened: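 During 3T3-L1 differentiation with compound present (0.5 µM, or 5 µM for one compound), cells were collected and counted every day and triglyceride content was measured by TG assay.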

[18] = Cell cycle arrest in mouse 3T3L1 cells assessed as number of cells at S phase at 0.3 uM after 24 hrs by flow cytometry (reference value: 18.1%); type: functional, cell-based; settings: 3T3-L1
3T3-L1 [19] = experiment: Induction of apoptosis in mouse 3T3L1 cells assessed as viable cells at 0.3 uM after 24 hrs by annexin-V-FITC and PI staining based flow cytometry (reference value: 98.95%); type: functional; settings: 3T3-L1, 24 h, read-out: Activity
[20] = Decrease in triglyceride accumulation in mouse 3T3L1 cells at 10 uM for 3 days oil red O staining based microscopic analysis; type: functional, cell-based; settings: 3T3-L1
Procedure, shortened: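 3T3-L1 cells differentiated from 2 days post-confluence with IBMX/dexamethasone/insulin cocktail for 3 days, then insulin medium to Day 6. Compounds at 1 and 10 µM added Day 0 for 3 days. Triglyceride read on Day 6 with Oil Red O (formaldehyde fixation, 30 min stain, isopropanol extraction, OD 510 nm); n = 3.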

[21] = Downregulation of SCD-1 level in mouse 3T3L1 cells after 6 days by western blot analysis; type: functional, cell-based; settings: 3T3-L1; procedure, shortened: as §1
[22] = Downregulation of C/EBP beta mRNA level in mouse 3T3L1 cells at 0.3 to 3 uM after 24 hrs by RT-PCR analysis; type: functional, cell-based; settings: 3T3-L1; procedure, shortened: as §3
[23] = Cytotoxicity against mouse 3T3L1 cells preadipocytes assessed as cell viability at 1 to 10 uM for 24, 48 and 72 hrs by LDH release assay relative to control; settings: 3T3-L1 preadipocyte cells
[24] = Decrease in triglyceride level in mouse 3T3L1 cells at 1 uM measured during 6 to 9 days by oil red O staining based microscopic analysis; type: functional, cell-based; settings: 3T3-L1
Procedure, shortened: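 3T3-L1 cells given 1 µM compound during day 0-3, 0-6, 0-9, 3-6, 3-9 or 6-9 of differentiation. On Day 9, intracellular lipid measured by TG assay (Triton lysate, GPO-POD kit, per protein) and by Oil Red O staining with microscopy; n = 3.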

[25] = Downregulation of C/EBP delta mRNA level in mouse 3T3L1 cells at 0.3 to 3 uM after 24 hrs by RT-PCR analysis; type: functional, cell-based; settings: 3T3-L1; procedure, shortened: as §3
[26] = Downregulation of SREBP-1c level in mouse 3T3L1 cells at 0.3 to 3 uM after 3 days by western blot analysis; type: functional, cell-based; settings: 3T3-L1; procedure, shortened: as §1
[27] = Decrease in triglyceride level in mouse 3T3L1 preadipocytes compound treated for 6 days measured on day 6 by oil red O staining based microscopic analysis; type: functional, cell-based
Procedure, shortened: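 3T3-L1 preadipocytes, 2 days post-confluent, treated at 0.01-10.0 µM for 6 days of differentiation, with compound added Day 0 and renewed Day 3. On Day 6, TG measured by TG assay (per protein) and confirmed by Oil Red O staining; n = 3.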

## O=Cc1c(-c2nc(NCCN3CCCC3)c3ccccc3n2)[nH]c2ccccc12
[1]
  inhibition: Dose-dependent effect
[2]
  Activity: 57.9%
HepG2 [3]
  inhibition (INH): 32%
[4]
  inhibition: Active
[5]
  inhibition: Active
[6]
  inhibition: Active
[7]
  inhibition: Active
[8]
  Activity: 33.5%
[9]
  Activity: 3.3%
HeLa
  Drug uptake: Active
[10]
  Activity: 40.2%
[11]
  inhibition: Dose-dependent effect
[12]
  inhibition: Active
3T3-L1 [13]
  Activity: 0.25%
[14]
  Activity: Active
HepG2 [15]
  inhibition: Dose-dependent effect
[16]
  Activity: Active
[17]
  inhibition: Active
[18]
  Activity: 6.4%
3T3-L1 [19]
  viability at 0.3 µM: 96.5%
[20]
  inhibition: 94.9%
[21]
  inhibition: Dose-dependent effect
[22]
  inhibition: Active
[23]
  viability at 72 h, 10 µM: 83%
[24]
  inhibition: 60%
[25]
  inhibition: Active
[26]
  inhibition: Active
[27]; 3T3-L1
  inhibition: Dose-dependent effect
[27]; 3t3-l1
  EC50: 17 nM
